According to ChEMBL document CHEMBL1122410, “Synthesis of 3,6-bis(aminoalkoxy)acridines and their effect on the immune System” (1983):
Activity calls are given as the source filed them. The calls are words filed in the database; no cut-off is given here.

Legend:
Mus musculus [1] = assay: Percent reduction in spleen weight in mice as compared to infected untreated controls at 100 mg/kg; type: functional
Outline: (§1)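 In BALB/c mice infected ip with Rauscher leukemia virus (same-sex, ≥18 g), compound was given orally in 0.2% Noble agar/saline on days 6, 7 and 8 at 25–200 mg/kg. Animals were weighed on day 14. Spleen weight is expressed as percent reduction versus infected placebo-treated controls, and ≥50% reduction counts as active.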

Mus musculus [2] = assay: Efficacy against a lethal virus challenge with an interferon sensitive virus, columbia SK was evaluated 14 days postinfection (oral dosing) as number of mice survived out of 15 tested; type: functional
Ovis aries [3] = assay: Antibody stimulation by serum hemagglutininin titer over the titer for the infected placebo-treated control in sheep red blood cells at 100 mg/Kg of dose; value is 64/16; type: functional
Mus musculus [4] = assay: Percent reduction in spleen weight in mice as compared to infected untreated controls at 200 mg/kg; type: functional; outline: as §1
Mus musculus [5] = assay: Efficacy against a lethal virus challenge with an interferon sensitive virus, columbia SK was evaluated 14 days postinfection (oral dosing) as number of mice survived out of 15 tested; NT = Not tested; type: functional
Mus musculus [6] = assay: Percent reduction in spleen weight in mice as compared to infected untreated controls at 50 mg/kg; type: functional; outline: as §1
Ovis aries [7] = assay: Antibody stimulation by serum hemagglutininin titer over the titer for the infected placebo-treated control in sheep red blood cells at 100 mg/Kg of dose; value is 32/16; type: functional
Ovis aries [8] = assay: Antibody stimulation by serum hemagglutininin titer over the titer for the infected placebo-treated control in sheep red blood cells at 200 mg/Kg of dose; value is 128/16; type: functional
Ovis aries [9] = species on record: Ovis aries; assay: Antibody stimulation by serum hemagglutininin titer over the titer for the infected placebo-treated control in sheep red blood cells; NA=Not active; type: functional, organism-based
Ovis aries [10] = assay: Antibody stimulation by serum hemagglutininin titer over the titer for the infected placebo-treated control in sheep red blood cells at 50 mg/Kg of dose; value is 64/16; type: functional
Ovis aries [11] = assay: Antibody stimulation by serum hemagglutininin titer over the titer for the infected placebo-treated control in sheep red blood cells at 25 mg/Kg of dose; value is 32/16; type: functional
Ovis aries [12] = assay: Antibody stimulation by serum hemagglutininin titer over the titer for the infected placebo-treated control in sheep red blood cells at 25 mg/Kg of dose; value is 128/16; type: functional
Ovis aries [13] = assay: Antibody stimulation by serum hemagglutininin titer over the titer for the infected placebo-treated control in sheep red blood cells at 25 mg/Kg of dose; value is 256/64; type: functional
Ovis aries [14] = assay: Antibody stimulation by serum hemagglutininin titer over the titer for the infected placebo-treated control in sheep red blood cells at 100 mg/Kg of dose; value is 128/16; type: functional
Mus musculus [15] = assay: Efficacy against a lethal virus challenge with an interferon sensitive virus, columbia SK was evaluated 14 days postinfection (oral dosing) as number of mice survived out of 20 tested; type: functional
Ovis aries [16] = assay: Antibody stimulation by serum hemagglutininin titer over the titer for the infected placebo-treated control in sheep red blood cells at 50 mg/Kg of dose; value is 256/32; type: functional
Ovis aries [17] = assay: Antibody stimulation by serum hemagglutininin titer over the titer for the infected placebo-treated control in sheep red blood cells at 25 mg/Kg of dose; value is 16/16; type: functional
Ovis aries [18] = assay: Antibody stimulation by serum hemagglutininin titer over the titer for the infected placebo-treated control in sheep red blood cells at 50 mg/Kg of dose; value is 32/16; type: functional
Ovis aries [19] = assay: Antibody stimulation by serum hemagglutininin titer over the titer for the infected placebo-treated control in sheep red blood cells at 100 mg/Kg of dose; value is 512/32; type: functional
Mus musculus [20] = species on record: Mus musculus; assay: Percent reduction in spleen weight in mice as compared to infected untreated controls; NA = Not Active; type: functional, organism-based; outline: as §1
Ovis aries [21] = assay: Antibody stimulation by serum hemagglutininin titer over the titer for the infected placebo-treated control in sheep red blood cells at 50 mg/Kg of dose; NA = Not Active; type: functional, organism-based
Ovis aries [22] = assay: Antibody stimulation by serum hemagglutininin titer over the titer for the infected placebo-treated control in sheep red blood cells at 50 mg/Kg of dose; value is 1024/32; type: functional
Ovis aries [23] = assay: Antibody stimulation by serum hemagglutininin titer over the titer for the infected placebo-treated control in sheep red blood cells at 200 mg/Kg of dose; value is 64/16; type: functional
Ovis aries [24] = assay: Antibody stimulation by serum hemagglutininin titer over the titer for the infected placebo-treated control in sheep red blood cells at 50 mg/Kg of dose; value is 128/16; type: functional
Mus musculus [25] = assay: Percent reduction in spleen weight in mice as compared to infected untreated controls at 25 mg/kg; type: functional
Outline: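 BALB/c mice of the same sex, weighing at least 18 g and within a 3 g range, were inoculated ip with Rauscher leukemia virus as a 20% (w/v) spleen extract, five per group. Compound in 0.2% Noble agar/saline was given orally on days 6, 7 and 8, with SRBC ip on day 7. Mice were weighed on day 14, and percent spleen-weight reduction was taken versus infected placebo-treated controls.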

Ovis aries [26] = species on record: Ovis aries; assay: Antibody stimulation by serum hemagglutininin titer over the titer for the infected placebo-treated control in sheep red blood cells; value is 128/16; type: functional
Ovis aries [27] = species on record: Ovis aries; assay: Antibody stimulation by serum hemagglutininin titer over the titer for the infected placebo-treated control in sheep red blood cells; NA = Not active; type: functional, organism-based
Ovis aries [28] = assay: Antibody stimulation by serum hemagglutininin titer over the titer for the infected placebo-treated control in sheep red blood cells at 200 mg/Kg of dose; value is 32/16; type: functional

## CCN(CC)CCOc1ccc2cc3ccc(OCCN(CC)CC)c([N+](=O)[O-])c3nc2c1[N+](=O)[O-]
Mus musculus [1]
  Reduction: 108%
Mus musculus [2]
  Survivors: 1
Ovis aries [3]
  Antibody stimulation: 64

## CCN(CC)CCOc1ccc2cc3ccc(OCCN(CC)CC)c(Br)c3nc2c1Br
Mus musculus [4]
  Reduction: 92%
Mus musculus [2]
  Survivors: 6
Ovis aries [3]
  Antibody stimulation: 64

## CCCNCCCOc1ccc2cc3ccc(OCCCNCCC)cc3nc2c1.Cl.O
Mus musculus [4]
  Reduction: 96%
Mus musculus [2]
  Survivors: 13

## CC(CCOc1ccc2cc3ccc(OCCC(C)N(C)C)cc3nc2c1)N(C)C (stereo unspecified)
Mus musculus [5]
  Survivors: 5

## c1cc2cc3ccc(OCCN4CCCC4)cc3nc2cc1OCCN1CCCC1
Mus musculus [6]
  Reduction: 82%
Mus musculus [2]
  Survivors: 5
Ovis aries [3]
  Antibody stimulation: 64

## CCN(CC)CCOc1cc([N+](=O)[O-])c2cc3cc([N+](=O)[O-])c(OCCN(CC)CC)c(Cl)c3nc2c1Cl
Ovis aries [7]
  Antibody stimulation: 32
Mus musculus [6]
  Reduction: 46%
Mus musculus [2]
  Survivors: 3

## CCCCNCCOc1ccc2cc3ccc(OCCNCCCC)cc3nc2c1.Cl.O
Ovis aries [8]
  Antibody stimulation: 128
Mus musculus [1]
  Reduction: 92%
Mus musculus [2]
  Survivors: 7

## CCC(CO)NCCCOc1ccc2cc3ccc(OCCCNC(CC)CO)cc3nc2c1.Cl.O (stereo unspecified)
Ovis aries [9]
  Antibody stimulation: inactive
Mus musculus [1]
  Reduction: 74%

## CCN(CC)CCOc1ccc2cc3cc([N+](=O)[O-])c(OCCN(CC)CC)c(Cl)c3nc2c1Cl
Mus musculus [4]
  Reduction: 61%
Mus musculus [2]
  Survivors: 1
Ovis aries [10]
  Antibody stimulation: 64

## CNCCCOc1ccc2cc3ccc(OCCCNC)cc3nc2c1.Cl.O
Ovis aries [11]
  Antibody stimulation: 32
Mus musculus [1]
  Reduction: 18%
Mus musculus [2]
  Survivors: 8

## CCN(CC)CCCOc1ccc2cc3ccc(OCCCN(CC)CC)cc3nc2c1.Cl.O
Mus musculus [1]
  Reduction: 72%
Mus musculus [2]
  Survivors: 13
Ovis aries [12]
  Antibody stimulation: 128

## CCN(CC)CCOc1cc2nc3cc(OCCN(CC)CC)c(C)cc3cc2cc1C.Cl.O
Ovis aries [13]
  Antibody stimulation: 256
Mus musculus [1]
  Reduction: 21%
Mus musculus [2]
  Survivors: 4

## CCN(CC)CCOc1ccc2cc3ccc(OCCN(CC)CC)c(Cl)c3nc2c1Cl
Ovis aries [14]
  Antibody stimulation: 128
Mus musculus [6]
  Reduction: 86%
Mus musculus [2]
  Survivors: 7

## CCN(CC)CCOc1ccc2c(c1)C(=O)c1cc(OCCN(CC)CC)ccc1-2 [TILORONE]
Mus musculus [15]
  Survivors: 5

## CCNCCOc1ccc2cc3ccc(OCCNCC)cc3nc2c1.Cl.O
Ovis aries [11]
  Antibody stimulation: 32
Mus musculus [1]
  Reduction: 89%
Mus musculus [2]
  Survivors: 7

## Cl.c1cc2cc3ccc(OCCN4CCCCC4)cc3nc2cc1OCCN1CCCCC1
Ovis aries [14]
  Antibody stimulation: 128
Mus musculus [1]
  Reduction: 62%
Mus musculus [2]
  Survivors: 5

## CCN(CC)CCOc1ccc2cc3ccc(OCCN(CC)CC)cc3nc2c1.Cl.O
Ovis aries [16]
  Antibody stimulation: 256
Mus musculus [1]
  Reduction: 70%
Mus musculus [2]
  Survivors: 15

## CN(C)CCCOc1ccc2cc3ccc(OCCCN(C)C)cc3nc2c1.Cl.O
Ovis aries [17]
  Antibody stimulation: 16
Mus musculus [4]
  Reduction: 54%
Mus musculus [2]
  Survivors: 9

## CN1CCN(CCOc2ccc3cc4ccc(OCCN5CCN(C)CC5)cc4nc3c2)CC1
Mus musculus [6]
  Reduction: 75%
Mus musculus [2]
  Survivors: 1
Ovis aries [18]
  Antibody stimulation: 32

## Cl.OCCNCCOc1ccc2cc3ccc(OCCNCCO)cc3nc2c1
Ovis aries [7]
  Antibody stimulation: 32
Mus musculus [6]
  Reduction: 35%
Mus musculus [2]
  Survivors: 3

## CC(C)NCCOc1ccc2cc3ccc(OCCNC(C)C)cc3nc2c1.Cl
Mus musculus [4]
  Reduction: 96%
Mus musculus [2]
  Survivors: 15
Ovis aries [19]
  Antibody stimulation: 512

## CCN(CC)CCOc1ccc2cc3cc([N+](=O)[O-])c(OCCN(CC)CC)c(Br)c3nc2c1Br
Mus musculus [2]
  Survivors: 5
Mus musculus [20]
  Reduction: inactive
Ovis aries [21]
  Antibody stimulation: inactive

## Cl.O.c1cc2cc3ccc(OCCCN4CCCCC4)cc3nc2cc1OCCCN1CCCCC1
Ovis aries [22]
  Antibody stimulation: 1024
Mus musculus [6]
  Reduction: 74%
Mus musculus [2]
  Survivors: 9

## CCCNCCOc1ccc2cc3ccc(OCCNCCC)cc3nc2c1.Cl.O
Ovis aries [23]
  Antibody stimulation: 64
Mus musculus [1]
  Reduction: 101%
Mus musculus [2]
  Survivors: 10

## CNCCOc1ccc2cc3ccc(OCCNC)cc3nc2c1.Cl
Mus musculus [1]
  Reduction: 86%
Mus musculus [2]
  Survivors: 1
Ovis aries [24]
  Antibody stimulation: 128

## Cl.NCCOc1ccc2cc3ccc(OCCN)cc3nc2c1.O
Ovis aries [11]
  Antibody stimulation: 32
Mus musculus [1]
  Reduction: 40%
Mus musculus [2]
  Survivors: 1

## CCN(CC)CCOc1ccc2cc3cc(N)c(OCCN(CC)CC)c(Cl)c3nc2c1Cl.Cl.O
Mus musculus [25]
  Reduction: 55%
Ovis aries [26]
  Antibody stimulation: 128

## CN(C)CCCCOc1ccc2cc3ccc(OCCCCN(C)C)cc3nc2c1.Cl.O
Mus musculus [6]
  Reduction: 52%
Mus musculus [2]
  Survivors: 2
Ovis aries [27]
  Antibody stimulation: inactive

## CCNCCCOc1ccc2cc3ccc(OCCCNCC)cc3nc2c1.Cl.O
Mus musculus [4]
  Reduction: 78%
Mus musculus [2]
  Survivors: 7
Ovis aries [28]
  Antibody stimulation: 32

## O=P1(N(CCCl)CCCl)NCCCO1 (stereo unspecified) [CYCLOPHOSPHAMIDE ANHYDROUS]
Mus musculus [25]
  Reduction: 102%
